Screening data as filed in PubChem BioAssay.
These entries were drawn from the full list.
HKDC1 activator – HKDC1 hexokinase activators, primary screen, biochemical, fluorescence, uHTS | Q2TB90 | recombinant HKDC1, G6PDH/diaphorase resazurin fluorescence; active compounds read low | activity change, negative = activation, % at 20 µM | 0.056% of 340,000 active;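 active = activation of 40% or more at 20 µM, a change of -40% or lower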
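System: in-house human HKDC1 enzyme, G6PDH and diaphorase coupling enzymes; Quantity: 5 µg/mL HKDC1 final; Buffer or medium: Tris/MgCl2 buffer, pH 8.0; Dosing: single compound dose of 20 µM, 1% DMSO final; Times: 90 min reaction at room temperature, dark; Detection: coupled resazurin-to-resorufin fluorescence, Ex 525/Em 613 nm.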
The depositor's hits bear a star.

SMILES | HKDC1 activator
CC(C)c1nc2oc3c(NCC4CCCO4)ncnc3c2c2c1COC(C)(C)C2 (configuration not stated) | 40
Cc1c(N=C2C=CC(=O)c3ccccc32)c(=O)n(-c2ccccc2)n1C | 42
Cc1ccccc1NC1=C/C(=N\S(=O)(=O)c2cccs2)c2ccccc2C1=O | 63
O=C(CSc1n[nH]c(=O)[nH]c1=O)Nc1ccc2c(c1)C(=O)c1ccccc1C2=O | 52
O=C(CSc1nnc(CCCN2C(=O)c3cccc4cccc(c34)C2=O)n1-c1ccccc1)N1CCN(CCO)CC1 | 42
C=CCn1c(SCC(=O)Nc2sc3c(c2C#N)CCC(C)C3)nc2cc(C(=O)O)ccc2c1=O (configuration not stated) | 39
O=[N+]([O-])c1ccc(Sc2nc3ccccc3o2)c([N+](=O)[O-])c1 | 35
Cn1cnnc1SC1c2cccc3cccc(c23)C1NS(=O)(=O)c1ccccc1 (configuration not stated) | -49*
Oc1c(Br)cc(Br)cc1/C=N/c1nc2c(s1)CCCC2 | 37
CCCOc1ccc(/C=N/NC(=S)Nc2ccccc2[N+](=O)[O-])c(O)c1 | -48*
CC(C)(C)N=C1NN=C(c2ccc(S(=O)(=O)N3CCCCC3)cc2)CS1 | -67*
Cc1cc(C)n2cc(CSc3nnc(-c4ccccc4)c(-c4ccccc4)n3)nc2n1 | 38
CC(=O)NC1C(=O)N(CCN2CCOCC2)c2ccc(Cl)cc21 (configuration not stated) | 82
Cc1[nH]n(-c2ccccc2)c(=O)c1/C=N/Nc1nncc(-c2ccccc2)n1 | -47*
CSc1nc(N(CCO)CCO)c2sc3nc(-c4ccco4)c4c(c3c2n1)CCC4 | 37
C=CCn1nc([N+](=O)[O-])nc1Sc1cccc2cccnc12 | -47*
COc1cccc(-n2c(N)c(C(=O)Nc3c(C)n(C)n(-c4ccccc4)c3=O)c3nc4ccccc4nc32)c1 | 36
O=S(=O)(c1ccc(NC(=S)NN=C(Cc2ccccc2)Cc2ccccc2)cc1)N1CCOCC1 | -47*
O=C1C(Cl)=C(N2CCCCC2)C(=O)C(Cl)=C1c1cnc(N2CCCCC2)s1 | 70
Cc1ccc2cc(C=C(C#N)C#N)c(N3CCCCC3)nc2c1 | 41
O=C(OCC(=O)N1CCN(C(=O)c2ccco2)CC1)c1cc(-c2ccccc2)nc2ccccc12 | 37
COc1ccc(S(=O)(=O)Nc2ccc(O)c3ccccc23)cc1 | 46
CCC(c1ccccc1)C(CC)c1cc(O)c(O)c(O)c1 (configuration not stated) | 42
Cc1ccccc1C(=O)Nc1ccc2c(C#N)c3nc4ccccc4nc3n2c1 | 37
CCc1ccc(S(=O)(=O)/N=C2\C=C(Nc3ccc(C(=O)O)cc3)C(=O)c3ccccc32)cc1 | 54
SMILES | HKDC1 activator
O=C(NC(=S)NNC(=O)c1ccccc1O)c1ccco1 | -44*
Cc1cc(C)c(S(=O)(=O)/N=C2/C=C(Sc3ncn[nH]3)C(=O)c3ccccc32)cc1C | 64
CCC(C)(C)NC(=O)C1CCC(CNS(=O)(=O)c2cccc3nsnc23)CC1 (configuration not stated) | 51
CCN1/C(=C/C=C/c2oc3ccc4ccccc4c3[n+]2CC)Oc2ccc3ccccc3c21 | 51
O=C(O)c1cccc(-n2cccc2/C=C2/NC(=O)N(c3ccc(Cl)cc3)C2=O)c1 | 61
COc1ncnc2c1oc1nc(C(C)C)c3c(c12)CC(C)(C)OC3 | 53
O=c1cc(O)c2sc(Nc3ccc(Cl)c(F)c3)nc2[nH]1 | 39
COc1ccc(NC(=O)c2cc3ccccc3cc2O)cc1 | 38
O=C1C(Cl)=C(NC(=O)c2ccccc2)C(=O)C(Cl)=C1NC(=O)c1ccccc1 | 43
COc1ccc(-n2c(C)cc(C(=O)CCl)c2C)cc1 | 35
O=C1CSC(=S)N1Nc1ccccc1 | -44*
O=S(=O)(O)c1cc(O)c2ccc(Nc3ccccc3)cc2c1 | 50
S=C1Cc2ccccc2N1 | -303*
O=C1C(Cl)=C(NCCc2ccccc2)C(=O)c2ccccc21 | 53
COCCN1C=C2C(=O)C(C)(OC(=O)CCC(=O)OC)C(=O)C(Br)=C2C=C1c1ccc(OC)cc1 (configuration not stated) | 38
Cn1c(-c2ccccc2)c(C(=O)CC#N)c2ccccc21 | -45*
CC1(OC(=O)C2CCCC2)C(=O)C=C2C=C(c3ccsc3)N(CCc3c[nH]c4ccccc34)C=C2C1=O (configuration not stated) | 35
O=S(=O)(NC1c2cccc3cccc(c23)C1N1CCNCC1)c1ccccc1 (configuration not stated) | -56*
CCCC(=O)N1CCN(Cc2ccc3c(c2)OCO3)CC1 | -57*
COc1cccc2c1C(=O)C=C(C)C2=O | -43*
O=C(CN1C(=O)/C(=C2/SC(=S)N(CCS(=O)(=O)O)C2=O)c2ccccc21)Nc1cccc(C(F)(F)F)c1 | 36
O=C1c2ccc3c4c(ccc(c24)C(=O)N1c1ccc(O)cc1)C(=O)N(c1ccc(O)cc1)C3=O | 56
Cc1cc(C(=O)N=Nc2c(O)n(C(C)C)c3ccccc23)n[nH]1 | 40
CCc1ccc(S(=O)(=O)/N=C2\C=C(Nc3cccc(C(=O)O)c3)C(=O)c3ccccc32)cc1 | 53
